Publication PMC8184462 (Annals of Translational Medicine, 2021)

Assays:
[1] = Plasma pharmacokinetics of unlabeled almonertinib and metabolite HAS-719; type: in vivo, human
Outline: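 Four healthy fasted male volunteers received one oral [14C]-labeled suspension of the test compound (110 mg/50 µCi) and ate lunch 4 h after dosing. Blood (7 mL) was drawn predose and at 1–504 h, centrifuged (3,000 rpm, 10 min) and stored at –20 °C. Parent and metabolite were quantified by validated LC-MS/MS. Noncompartmental parameters are reported as mean ± SD.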

[2] = type: in vivo, human
Outline: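 Urine and feces were collected until cumulative recovery exceeded 80% of dose and fell below 1% of dose per day on 2 consecutive days. Radioactivity was counted by liquid scintillation: urine directly, feces after homogenization with solvent and combustion with CO2 trapping. Each interval's excretion was expressed relative to the actual administered radioactivity (vial content minus residue), then summed cumulatively.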

[3] = test system: T790M-mutant NSCLC cell line H1975; conditions: ref [14],[15]; cited from earlier work
[4] = test system: T790M-mutant NSCLC cell line LU1868; conditions: ref [14],[15]; cited from earlier work
[5] = test system: NSCLC HCC827 cell line harboring EGFR-sensitive mutants; conditions: ref [14],[15]; cited from earlier work
NSCLC = conditions: ref [15], cited from earlier work

CL/F ([1]; LC-MS/MS, single oral 110 mg/50 µCi, mean±SD): 36.8 ± 10.8 L/h
AUC(0-inf) ([1]; male, human, po, 110 mg): 3160 ng·h/mL
AUC(0-t) ([1]; male, human, po, 110 mg): 2900 ng·h/mL
Cmax ([1]; male, human, po, 110 mg): 119 ± 27.7 ng/mL
Tmax ([1]; male, human, po, 110 mg): 5.25 ± 3.2 h
Vd/F ([1]; male, human, po, 110 mg): 1270 L
half-life ([1]; male, human, po, 110 mg): 25 ± 6.41 h
Main excretion route ([2]; 0–504 hours): mainly excreted via feces
Cumulative excretion rate of drug TRA (urine + feces) ([2]; 0–504 hours after administration, % of dose): 90.19%±4.18%
Cumulative excretion rate in feces ([2]; 0–504 hours, % of dose): 84.75%±3.35%
Cumulative excretion rate in urine ([2]; 0–504 hours, % of dose): 5.44%±0.83%
Structure (SMILES): C=CC(=O)Nc1cc(Nc2nccc(-c3cn(C4CC4)c4ccccc34)n2)c(OC)cc1N(C)CCN(C)C [HS-10296, almonertinib]
Growth inhibition [3]: potently inhibited the growth
Growth inhibition [4]: potently inhibited the growth
Growth inhibition [5]: potently inhibited the growth
Tolerability (NSCLC; 26 patients, 55, 110, 220, 260 mg, single or multiple dose): well tolerated
Dose linearity of metabolism (NSCLC; 55–260 mg): linear trend
Antitumor activity (NSCLC; NSCLC patients, dose-escalation cohort): preliminary antitumor activity
